# Experiments:
# Oryctolagus cuniculus [1] = assay: Progestational activity in rabbit assessed as range of proliferation index at 4 mg, sc by Clauberg assay relative to control; format: functional
# Procedure, shortened: (§1)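 Modified Clauberg assay in rabbits, 2 animals per dose group, with the total dose given by subcutaneous injection. Uterine progestational proliferation was scored histologically by McPhail's method and reported as the range and mean proliferation index. Uterine weight was reported as the group mean.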
# Oryctolagus cuniculus [2] = assay: Progestational activity in rabbit assessed as mean uterine weight at 0.4 mg, sc by Clauberg assay; format: functional; procedure, shortened: as §1
# Oryctolagus cuniculus [3] = assay: Progestational activity in rabbit assessed as mean proliferation index at 4 mg, sc by Clauberg assay relative to control; format: functional; procedure, shortened: as §1
# Oryctolagus cuniculus [4] = assay: Progestational activity in rabbit assessed as mean uterine weight at 4 mg, sc by Clauberg assay; format: functional; procedure, shortened: as §1
# Oryctolagus cuniculus [5] = assay: Progestational activity in rabbit assessed as range of proliferation index at 0.4 mg, sc by Clauberg assay relative to control; format: functional; procedure, shortened: as §1
# Oryctolagus cuniculus [6] = assay: Progestational activity in rabbit assessed as mean proliferation index at 0.4 mg, sc by Clauberg assay relative to control; format: functional; procedure, shortened: as §1
# [7] = target: T1, Progesterone receptor (Oryctolagus cuniculus) (UniProt P06186); assay: Displacement of [3H]-progesterone from progesterone receptor in rabbit uterine cytosol relative to progesterone; settings: Uterus
# T1 sequence (whole entry): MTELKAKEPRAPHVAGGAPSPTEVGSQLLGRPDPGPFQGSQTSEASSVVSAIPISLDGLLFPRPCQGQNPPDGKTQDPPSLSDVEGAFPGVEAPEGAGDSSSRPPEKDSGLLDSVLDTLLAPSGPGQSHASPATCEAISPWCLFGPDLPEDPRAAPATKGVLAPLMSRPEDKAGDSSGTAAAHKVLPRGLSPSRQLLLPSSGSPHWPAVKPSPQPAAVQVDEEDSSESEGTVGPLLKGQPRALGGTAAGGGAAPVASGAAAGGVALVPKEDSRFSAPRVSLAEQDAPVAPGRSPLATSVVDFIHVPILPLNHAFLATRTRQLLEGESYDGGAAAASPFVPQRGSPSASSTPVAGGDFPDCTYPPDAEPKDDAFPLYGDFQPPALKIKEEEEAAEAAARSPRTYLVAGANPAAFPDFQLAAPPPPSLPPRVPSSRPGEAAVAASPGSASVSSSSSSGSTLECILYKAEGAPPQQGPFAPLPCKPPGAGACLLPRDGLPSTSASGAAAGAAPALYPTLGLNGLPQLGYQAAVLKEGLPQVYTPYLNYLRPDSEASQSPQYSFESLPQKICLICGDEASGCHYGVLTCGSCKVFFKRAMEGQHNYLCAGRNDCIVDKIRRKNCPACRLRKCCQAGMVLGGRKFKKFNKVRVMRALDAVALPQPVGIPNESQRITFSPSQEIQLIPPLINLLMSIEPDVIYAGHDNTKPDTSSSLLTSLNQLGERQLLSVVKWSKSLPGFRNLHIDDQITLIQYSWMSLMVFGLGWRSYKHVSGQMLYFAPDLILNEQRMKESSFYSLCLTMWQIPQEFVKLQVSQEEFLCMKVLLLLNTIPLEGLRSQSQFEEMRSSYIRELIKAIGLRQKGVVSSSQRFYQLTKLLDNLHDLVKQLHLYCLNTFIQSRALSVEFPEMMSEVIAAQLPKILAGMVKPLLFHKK
# Oryctolagus cuniculus [8] = assay: Progestational activity in rabbit assessed as mean uterine weight at 0.2 mg, sc by Clauberg assay; format: functional; procedure, shortened: as §1
# Oryctolagus cuniculus [9] = assay: Progestational activity in rabbit assessed as mean uterine weight at 0.5 mg, sc by Clauberg assay; format: functional; procedure, shortened: as §1
# Oryctolagus cuniculus [10] = assay: Progestational activity in rabbit assessed as range of proliferation index at 0.5 mg, sc by Clauberg assay relative to control; format: functional; procedure, shortened: as §1
# Oryctolagus cuniculus [11] = assay: Progestational activity in rabbit assessed as range of proliferation index at 0.2 mg, sc by Clauberg assay relative to control; format: functional; procedure, shortened: as §1
# Oryctolagus cuniculus [12] = assay: Progestational activity in rabbit assessed as mean proliferation index at 0.5 mg, sc by Clauberg assay relative to control; format: functional; procedure, shortened: as §1
# Oryctolagus cuniculus [13] = assay: Progestational activity in rabbit assessed as mean proliferation index at 0.2 mg, sc by Clauberg assay relative to control; format: functional; procedure, shortened: as §1
structure (smiles),measurement,setting,value
CC(=O)[C@H]1CC[C@@H]2[C@H]3CCC4=CC(=O)CC[C@@]4(C)[C@@H]3CC[C@]12C (racemic),Ratio,Oryctolagus cuniculus [1],1
same,Activity,Oryctolagus cuniculus [2],0.79 g
same,Ratio,Oryctolagus cuniculus [3],2
same,Activity,Oryctolagus cuniculus [4],1.24 g
same,Ratio,Oryctolagus cuniculus [5],0
same,Ratio,Oryctolagus cuniculus [6],0
same,RBA,[7],2%
CC(=O)[C@H]1CC[C@H]2[C@@H]3CCC4=CC(=O)CC[C@]4(C)[C@H]3CC[C@]12C [PROGESTERONE],Activity,Oryctolagus cuniculus [8],1.49 g
same,Activity,Oryctolagus cuniculus [9],2.34 g
same,Ratio,Oryctolagus cuniculus [10],3.5
same,Ratio,Oryctolagus cuniculus [11],0.5
same,Ratio,Oryctolagus cuniculus [12],3.5
same,Ratio,Oryctolagus cuniculus [13],0.75
